# Screening data: PubChem BioAssay, several laboratories
# MT1-MMP act inh: MT1-MMP (human) activation inhibition; HT1080 RFP-PRO-GFP cells, GFP/RFP ratio fluorescence, overnight; percent of plate control window, DMSO zero; GFP/RFP ratio change, % at 20 µM; hit rate 0.061% among 360,000; AID 651647;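 active = GFP/RFP ratio change of at least 30% with cell ATP level not reduced by more than half and red fluorescence within 50% of control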
#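 Assay system: HT1080 RFP-PRO-GFP cells | Dosing: 20 µM single dose, 1% DMSO | Incubation: Cells overnight before dosing, compound overnight, 37 °C, 5% CO2 | Evaluation: GFP/RFP fluorescence ratio | Control set: DMSO-only wells and HT1080 RFP-L50D-GFP cell wells as references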
# ADAM17 inh: inhibits human ADAM17 | P78536 | recombinant ADAM17, EDANS/DABCYL FRET peptide cleavage | inhibition, % at 6.95 µM | hit rate 0.83% among 370,000 | AID 720648;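 active = inhibition above the mean of compounds lying between control limits plus 3 SD, set per campaign, cut at about 8.5% in these data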;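 also: 0% = DMSO-only wells as the low control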
# SKN-1 inh: blocks SKN-1 activity in C. elegans. inhibition, % at 21.8 µM. C. elegans VP596 Pgst-4::GFP/RFP ratio, acrylamide-induced, 24 h. hit rate 0.49% among 360,000;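 active = interference check ratio from 0.5 to 1.5 plus GFP to RFP signal ratio inhibition reaching or exceeding a fixed threshold, cut at about 30% in these data, passing the limit was not always enough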
# MPTP inh: blocks calcium-induced mitochondrial swelling | hit rate 1.4% among 360,000 | inhibition, % at 10 µM | isolated mouse mitochondria, Ca2+ swelling absorbance, 30 min | AID 602449;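 active = inhibition of 50% or more, scaled per plate between neutral and stimulator controls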;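 also: 0% = DMSO wells given calcium and 100% = 1 mM EGTA wells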
# GRIN3A LBD mod: modulates the human NR3A ligand-binding domain; NR3A LBD differential scanning fluorimetry, Tm shift; 0% = protein alone, 100% = glycine-bound protein; Tm shift relative to glycine control, % at 25 µM; hit rate 2.5% among 340,000; AID 1259313;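 active = melting temperature shift of at least 10% of the positive control shift, at one fixed dose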
# ADAM10 inh: ADAM10 inhibition, QFRET primary screen | recombinant ADAM10, EDANS/DABCYL FRET peptide cleavage, 3 h | O14672 | hit rate 0.62% among 370,000 | inhibition, % at 7 µM;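 active = inhibition above a per-campaign cutoff equal to the mean of compounds falling between control-based bounds plus 3 SD, cut at about 20% in these data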;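 also: 0% = DMSO wells while the 100% control is not disclosed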
# Target sequence (O14672 214-748 limits assumed): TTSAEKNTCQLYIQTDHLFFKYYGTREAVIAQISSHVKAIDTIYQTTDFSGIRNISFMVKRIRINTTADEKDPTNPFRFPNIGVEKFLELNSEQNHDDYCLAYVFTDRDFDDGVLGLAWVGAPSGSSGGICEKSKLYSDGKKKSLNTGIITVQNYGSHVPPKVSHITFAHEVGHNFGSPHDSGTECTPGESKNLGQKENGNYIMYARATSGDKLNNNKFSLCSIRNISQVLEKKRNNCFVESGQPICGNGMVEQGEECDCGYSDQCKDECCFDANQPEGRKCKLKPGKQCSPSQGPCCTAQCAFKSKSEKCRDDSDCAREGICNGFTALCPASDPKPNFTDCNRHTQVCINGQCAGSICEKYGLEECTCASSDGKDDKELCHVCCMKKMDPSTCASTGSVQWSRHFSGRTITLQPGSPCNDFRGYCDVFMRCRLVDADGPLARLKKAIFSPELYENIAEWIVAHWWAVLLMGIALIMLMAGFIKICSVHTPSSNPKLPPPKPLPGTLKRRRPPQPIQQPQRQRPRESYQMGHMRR
# ADAM10 confirm: human ADAM10 inhibition, confirmation; shares compounds with ADAM10 inh; ADAM10 QFRET peptide cleavage, EDANS fluorescence; inhibition, % at 6.95 µM; hit rate 1% among 2,100;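 active = inhibition above about 20% chosen separately for each screening run, limit read from the data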;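 also: 0% = DMSO wells and 100% = marimastat wells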
# ADAM17 ctr: counter-screen for ADAM10 exosite inhibitors: inhibitors of human ADAM17. shares compounds with ADAM10 inh. ADAM17 QFRET peptide cleavage, EDANS fluorescence. inhibition, % at 6.95 µM. hit rate 0.5% among 2,100;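 active = mean triplicate inhibition above the solvent-only control wells' mean plus 3 SD, cut at about 12% in these data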;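 also: 0% = DMSO wells and 100% = marimastat wells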
# ADAM10 counter: ADAM10 inhibition, counter-screen for ADAM17 exosite hits; shares compounds with ADAM17 inh; inhibition, % at 6.95 µM; recombinant ADAM10, EDANS/DABCYL FRET peptide cleavage, 3 h; AID 743256; hit rate 47% among 2,900;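 active = mean inhibition over the triplicate runs exceeds the activity threshold set in the earlier primary screen, cut at about 20% in these data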;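 also: 0% = DMSO wells and 100% = marimastat wells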
# ADAM17 confirm: human ADAM17 inhibition, confirmation. shares compounds with ADAM17 inh. recombinant ADAM17, EDANS/DABCYL QFRET peptide cleavage. AID 743257. hit rate 65% among 2,900. inhibition, % at 6.95 µM;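 active = mean inhibition across replicates above the hit cutoff set in the primary screen, cut at about 8.5% in these data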;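 also: 0% = DMSO wells and 100% = marimastat wells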
# Starred values were filed as active, the others as inactive; nt = no result shown. Sampled rows, rich in hits. Any-hit rate of the full collection: about 4.7%.
SMILES,MT1-MMP act inh,ADAM17 inh,SKN-1 inh,MPTP inh,GRIN3A LBD mod,ADAM10 inh,ADAM10 confirm,ADAM17 ctr,ADAM10 counter,ADAM17 confirm
COc1ccc(-c2csc3ncnc(Oc4cccc5ccc(C)nc45)c23)cc1,-7,8.9*,7,-1,-7,21*,6,2,14,8
COC(=O)C1=C(C)OC(N)=C(C#N)C1c1cccnc1 (configuration not stated),-9,-2,15,-2,1,3,nt,nt,nt,nt
COc1cc(/C=N/NC(=O)c2cccnc2)ccc1OS(=O)(=O)c1ccc(C)cc1,4,0,5,0,2,3,nt,nt,nt,nt
CC(C)C[C@H](NC(=O)c1[nH]cnc1C(=O)N[C@@H](C)C(=O)OCc1ccccc1)C(=O)OCc1ccccc1,-5,12*,6,1,-11,25*,10,3,40*,21*
CCCCC[C@H](C)N1C[C@@H](COCc2ccccc2)Oc2cc(N3CC[C@H](O)C3)ccc2S1(=O)=O,4,13*,10,1,nt,21*,11,4,30*,21*
Cc1nc(-c2ccc(F)cc2)c(CC(=O)N(C)CC(=O)Nc2ccc(Cl)c(C(F)(F)F)c2)s1,9,19*,5,5,12*,32*,1,1,25*,14*
Cn1cc(/C=C/C(=O)c2ccccc2)c2ccccc21,-15,-3,-4,1,1,-9,nt,nt,nt,nt
CC(=O)c1cccc(NC(=O)C(OC(=O)c2ccccc2NS(=O)(=O)c2cccs2)c2ccccc2)c1 (configuration not stated),-2,10*,-1,43,30*,21*,13,5,12,18*
Cc1noc(C)c1COc1ccc(C(=O)OCc2nnc(-c3ccc(Cl)cc3)o2)cc1,-2,12*,-5,0,0,22*,2,1,21*,14*
Cc1noc(C)c1COc1ccc(C(=O)OCC(=O)Nc2cccc(S(=O)(=O)N3CCOCC3)c2)cc1,0,11*,5,-8,-8,25*,3,0,29*,13*
CS(=O)(=O)N1CCCC(C(=O)Nc2ccc(F)c(F)c2)C1 (configuration not stated),-3,-5,25,-2,-2,-6,nt,nt,nt,nt
CCN(c1ccccc1)S(=O)(=O)c1cccc(C(=O)N2CCN(S(=O)(=O)c3ccccc3)CC2)c1,-7,-2,2,1,0,-2,nt,nt,nt,nt
C=CC(=O)Nc1cccc(Oc2cc(Cl)nc3[nH]ccc23)c1,-5,11*,-3,0,-11,21*,4,2,11,10*
COC(=O)[C@@]12C[C@@H](CC(=O)NCCCCc3ccccc3)C(=O)N(Cc3ccc4c(c3)OCO4)C1=CCC(C)(C)C2,-9,17*,-12,-1,nt,27*,5,3,28*,15*
COc1cc(CNc2ncnc3c2ncn3[C@H]2CN(Cc3cccc(C(F)(F)F)c3)C[C@@H](CO)O2)cc(OC)c1OC,-1,9.7*,0,0,nt,23*,1,-1,14,10*
COCCNc1nc(NCCOc2ccccc2Cl)c2sc(-c3ccccc3)cc2n1,-2,-8,9,6,nt,-18,nt,nt,nt,nt
COC(=O)C1(C)NC(c2ccc(O)cc2)C2C(=O)N(c3ccccc3)C(=O)C21 (configuration not stated),1,-8,14,0,1,-4,nt,nt,nt,nt
CN(C)c1ccc(NC(=O)/C=C/c2ccccc2Cl)cc1,13,12*,-1,2,31*,22*,4,0,-1,2
